Calls of active or inactive are those of the source. No cut-off for these calls is given here.
Columns and labels:
Oryza sativa [1] = assay: Inhibition of seedling elongation in Oryza sativa after 7 days
Oryza sativa [2] = assay: Inhibition of seedling elongation in Oryza sativa at 100 uM after 7 days
[3] = biological target: T1, IAA-amino acid hydrolase ILR1-like 4 (Arabidopsis thaliana) (UniProt O04373); assay: Activity at GST-tagged IAR3 of Arabidopsis thaliana assessed as ABA release per mg of protein after 7 hrs by HPLC
T1 sequence (whole entry): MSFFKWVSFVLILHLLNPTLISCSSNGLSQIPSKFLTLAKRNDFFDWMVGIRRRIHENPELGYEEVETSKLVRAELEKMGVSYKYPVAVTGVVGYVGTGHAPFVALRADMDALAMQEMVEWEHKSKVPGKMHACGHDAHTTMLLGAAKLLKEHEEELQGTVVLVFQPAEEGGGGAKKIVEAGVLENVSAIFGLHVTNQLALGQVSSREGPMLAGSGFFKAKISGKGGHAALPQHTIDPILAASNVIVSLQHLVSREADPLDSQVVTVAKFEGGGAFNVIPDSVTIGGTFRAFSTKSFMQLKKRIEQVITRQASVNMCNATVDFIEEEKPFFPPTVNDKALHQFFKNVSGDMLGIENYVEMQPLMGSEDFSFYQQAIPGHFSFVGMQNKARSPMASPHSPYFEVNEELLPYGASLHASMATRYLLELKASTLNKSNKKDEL
Summary of the method: (§1)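 Recombinant Arabidopsis GST-IAR3 expressed in E. coli BL21(DE3) (IPTG 50 µM, overnight at 18 °C) and purified on glutathione-agarose. Substrate at 1 mM was preincubated 5 min at 30 °C in 50 mM Tris-HCl pH 8.0 with 1 mM DTT and 1 mM MnCl2. Reaction started with 15 ng/µl enzyme at 30 °C, sampled up to 5 h (some substrates 7 or 24 h), quenched in MeOH/1% AcOH, cleaned on cartridge, HPLC at 254 nm.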

Arabidopsis thaliana [4] = assay: Inhibition of seed germination in Arabidopsis thaliana at 10 uM after 24 hrs; format: functional
Summary of the method: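 Arabidopsis Col-0 seeds, 25 per test, sterilized in 70% EtOH for 30 min then EtOH for 1 min. Seeds were soaked in 250 µl test solution and chilled 3 days at 5 °C in the dark, then germinated on filter paper under continuous light for 24 h at 22 °C. Scored as % with emerged radicle; run twice. Single-concentration test at 10 µM.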

[5] = Chemical stability of the compound at 25 degC after 7 days; format: physicochemical; settings: 168 h
Summary of the method: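 Compound at 100 µM in 2 ml aqueous solution, prepared as for the rice growth assay, held in a capped glass tube at 25 °C under continuous light for 7 days, then analysed by reverse-phase HPLC.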

[6] = biological target: T1, IAA-amino acid hydrolase ILR1-like 4 (Arabidopsis thaliana); assay: Activity at GST-tagged IAR3 of Arabidopsis thaliana assessed as ABA release per mg of protein after 5 hrs by HPLC
Summary of the method: as §1

[7] = biological target: T1, IAA-amino acid hydrolase ILR1-like 4 (Arabidopsis thaliana); assay: Activity at GST-tagged IAR3 of Arabidopsis thaliana assessed as IAA release per mg of protein after 5 hrs by HPLC
Summary of the method: as §1

Oryza sativa [8] = assay: Metabolic stability in Oryza sativa seedling assessed as ABA-d6 release per mg of protein after 4 days by LC-MS; format: ADME, organism-based; settings: in vivo, 96 h
Spinacia oleracea [9] = assay: Inhibition of seed germination in Spinacia oleracea at 100 uM after 24 hrs
Lactuca sativa [10] = assay: Inhibition of seed germination in Lactuca sativa at 100 uM after 24 hrs; format: functional
Spinacia oleracea [11] = assay: Inhibition of seed germination in Spinacia oleracea at 100 uM after 24 hrs; format: functional
Summary of the method: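 Spinach cv. Jiromaru seeds sterilized with EtOH for 5 min and rinsed in running tap water for 2 h. Placed on filter paper wetted with 2 ml test solution in a Petri dish, held 2 days at 5 °C, then germinated 24 h at 22 °C under continuous light. Single-concentration test at 100 µM.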

Arabidopsis thaliana [12] = assay: Inhibition of seed germination in Arabidopsis thaliana after 24 hrs; format: functional, organism-based
Lactuca sativa [13] = assay: Inhibition of seed germination in Lactuca sativa after 24 hrs; format: functional, organism-based

CC1=CC(=O)CC(C)(C)[C@@]1(O)/C=C/C(C)=C\C(=O)N[C@@H](CC(=O)O)C(=O)O
IC50 (Oryza sativa [1]): 6.4 µM | inhibition at 100 µM (Oryza sativa [2]): > 80%

CSCC[C@H](NC(=O)/C=C(C)\C=C\[C@@]1(O)C(C)=CC(=O)CC1(C)C)C(=O)O
Activity [3]: 22 nmol/h/mg | IC50 (Oryza sativa [1]): 16 µM | inhibition at 100 µM (Oryza sativa [2]): > 80%

CC1=CC(=O)CC(C)(C)[C@@]1(O)/C=C/C(C)=C\C(=O)N[C@@H](C)C(=O)O
inhibition (Arabidopsis thaliana [4]): Active | Stability [5]: Stable | Activity [6]: 310 nmol/h/mg | IC50 (Oryza sativa [1]): 7 µM | inhibition at 100 µM (Oryza sativa [2]): > 80%

CC1=CC(=O)CC(C)(C)[C@@]1(O)/C=C/C(C)=C\C(=O)N[C@@H](CC(N)=O)C(=O)O
Activity [3]: 19 nmol/h/mg | IC50 (Oryza sativa [1]): 9.3 µM | inhibition at 100 µM (Oryza sativa [2]): > 80%

C[C@H](NC(=O)Cc1c[nH]c2ccccc12)C(=O)O
Activity [7]: 2100 nmol/h/mg

[2H]C([2H])([2H])C1(C([2H])([2H])[2H])CC(=O)C=C(C)[C@]1(O)/C=C/C(C)=C\C(=O)N[C@H](C)C(=O)O
Stability (Oryza sativa [8]): Stable

CC1=CC(=O)CC(C)(C)[C@@]1(O)/C=C/C(C)=C\C(=O)N[C@@H](CCC(N)=O)C(=O)O
IC50 (Oryza sativa [1]): 8.3 µM | inhibition at 100 µM (Oryza sativa [2]): > 80% | inhibition (Spinacia oleracea [9]): Active

CC1=CC(=O)CC(C)(C)[C@@]1(O)/C=C/C(C)=C\C(=O)NCC(=O)O
Activity [6]: 230 nmol/h/mg | IC50 (Oryza sativa [1]): 5.7 µM | inhibition at 100 µM (Oryza sativa [2]): > 80%

[2H]C([2H])([2H])C1(C([2H])([2H])[2H])CC(=O)C=C(C)[C@]1(O)/C=C/C(C)=C\C(=O)N[C@@H](C)C(=O)O
Stability (Oryza sativa [8]): Unstable

CC1=CC(=O)CC(C)(C)[C@@]1(O)/C=C/C(C)=C\C(=O)N[C@@H](CCC(=O)O)C(=O)O
inhibition (Spinacia oleracea [9]): Active

CC1=CC(=O)CC(C)(C)[C@@]1(O)/C=C/C(C)=C\C(=O)O [(+)-ABSCISIC ACID]
inhibition at 10 µM (Arabidopsis thaliana [4]): 100% | inhibition at 100 µM (Lactuca sativa [10]): 100% | inhibition at 100 µM (Spinacia oleracea [11]): 100% | IC50 (Arabidopsis thaliana [12]): 0.2 µM | IC50 (Lactuca sativa [13]): 5.7 µM | IC50 (Oryza sativa [1]): 2.1 µM | inhibition at 100 µM (Oryza sativa [2]): 100%

CC1=CC(=O)CC(C)(C)[C@@]1(O)/C=C/C(C)=C\C(=O)N[C@@H](CO)C(=O)O
IC50 (Oryza sativa [1]): 13 µM | inhibition at 100 µM (Oryza sativa [2]): > 80%
